In ChEMBL document CHEMBL2331406, “In vitro activity of scorpiand-like azamacrocycle derivatives in promastigotes and intracellular amastigotes of Leishmania infantum and Leishmania braziliensis” (Eur J Med Chem, 2013):
The source made the active and inactive calls. No cut-off for these calls is given here.

What was measured:
Leishmania braziliensis [1] = experiment: Antileishmanial activity against promastigote form of Leishmania braziliensis MHOM/BR/1975/M2904 assessed as change in succinate metabolite production at IC25 concentration after 96 hrs by H1-NMR analysis; assay type: functional, MHOM/BR/75/M2904
Outline: (§1)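 Promastigote cultures, initial 5 × 10^5 cells/mL, given the IC25 of compound; controls left untreated. Incubated 96 h at 28 °C, then centrifuged at 400g for 10 min. Excreted metabolites in the medium identified by 1H NMR spectra and compared with untreated control.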

[2] = biological target: Superoxide dismutase [Mn] (Escherichia coli) (UniProt P00448); experiment: Inhibition of Escherichia coli Mn-SOD by NBT reduction assay
Leishmania infantum [3] = experiment: Antileishmanial activity against axenic amastigote form of Leishmania infantum MCAN/ES/2001/UCM-10 after 72 hrs by haemocytometric analysis; assay type: functional, organism-based; conditions: Leishmania infantum, MCAN/ES/2001/UCM-10, 72 h
Outline: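 Axenic amastigotes made by culturing promastigotes 3 days at 37 °C in M199 with 10% heat-inactivated FCS plus organic acids, amino acids, sucrose, bicarbonate, MES, haemin and gentamicin, pH 5.4. Compound effect counted in a Neubauer haemocytometer chamber. IC50 by linear regression of Kc values at 1, 10, 25, 50 and 100.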

[4] = Selectivity index, ratio of IC50 for mouse J774.2 cells to IC50 for axenic amastigote form of Leishmania braziliensis MHOM/BR/1975/M2904; assay type: toxicity; conditions: J774.2 cells, read-out: Ratio IC50
Outline: (§2)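 Axenic amastigotes obtained by 3-day promastigote transformation in supplemented M199 + 10% heat-inactivated FCS, pH 5.4, 37 °C. […] Host toxicity: J774.2, 72 h, PI/FDA flow cytometry. SI = macrophage IC50/axenic amastigote IC50; ratio is compound SI over Glucantime SI.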

[5] = Selectivity index, ratio of IC50 for mouse J774.2 cells to IC50 for promastigote form of Leishmania infantum MCAN/ES/2001/UCM-10; assay type: toxicity; conditions: J774.2 cells, read-out: Ratio IC50
Outline: (§3)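 J774.2 toxicity: 72 h at the same concentrations, viability by flow cytometry with propidium iodide/fluorescein diacetate; IC50 by linear regression. SI = macrophage IC50/parasite IC50; ratio is compound SI over Glucantime SI.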

Leishmania braziliensis [6] = experiment: Antileishmanial activity against promastigote form of Leishmania braziliensis MHOM/BR/1975/M2904 assessed as mortality at IC25 concentration after 96 hrs by MET microscopic analysis; assay type: functional; conditions: MHOM/BR/75/M2904
Outline: (§4)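 Promastigotes at 5 × 10^5 cells/mL in MTL medium with compound at IC25 for 96 h. Ultrastructure examined by transmission electron microscopy against untreated control parasites.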

Leishmania braziliensis [7] = experiment: Antileishmanial activity against promastigote form of […] Leishmania braziliensis MHOM/BR/1975/M2904 infected in J774.2 cells assessed as inhibition of infection in host cells at IC25 concentration incubated for 12 hrs […] by microscopic analysis; assay type: functional, MHOM/BR/75/M2904
[8] = Inhibition of Escherichia coli Mn-SOD by […] reduction assay
Outline: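 Commercial Mn-SOD from Escherichia coli assayed by spectrophotometric NBT-reduction method, in which superoxide reduces NBT.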

Leishmania braziliensis [9] = experiment: Antileishmanial activity against promastigote form of Leishmania braziliensis MHOM/BR/1975/M2904 assessed as change in lactate metabolite production at IC25 concentration after 96 hrs by H1-NMR analysis; assay type: functional, MHOM/BR/75/M2904; outline: as §1
Leishmania braziliensis [10] = experiment: Antileishmanial activity against promastigote form of Leishmania braziliensis MHOM/BR/1975/M2904 assessed as ethanol metabolite production at IC25 concentration after 96 hrs by H1-NMR analysis; assay type: functional, MHOM/BR/75/M2904; outline: as §1
[11] = Selectivity index, ratio of IC50 for mouse J774.2 cells to IC50 for amastigote form of Leishmania infantum MCAN/ES/2001/UCM-10 infected in J774.2 cells; assay type: toxicity, cell-based; conditions: J774.2 cells, read-out: Ratio IC50
Outline: (§5)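 J774.2 macrophages in MEM + 2 mM glutamine + 20% inactivated FCS were infected with stationary-phase promastigotes (10:1) for 24 h at 37 °C, 5% CO2. After washing, compounds were added at […] for 72 h. Amastigote reduction was scored in methanol-fixed, Giemsa-stained preparations; IC50 by regression; triplicates. SI = J774.2 IC50 (72 h flow cytometry)/amastigote IC50; ratio is versus Glucantime SI.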

[12] = Selectivity index, ratio of IC50 for mouse J774.2 cells to IC50 for axenic amastigote form of Leishmania infantum MCAN/ES/2001/UCM-10; assay type: toxicity; conditions: J774.2 cells, read-out: Ratio IC50; outline: as §2
Leishmania braziliensis [13] = experiment: Antileishmanial activity against promastigote form of Leishmania braziliensis MHOM/BR/1975/M2904 assessed as cytoplasmic alterations at IC25 concentration after 96 hrs by MET microscopic analysis; assay type: functional; conditions: MHOM/BR/75/M2904; outline: as §4
[14] = Ratio of compound selectivity index to glucantime selectivity index for axenic amastigote form of Leishmania infantum MCAN/ES/2001/UCM-10 over mouse J774.2 cells; outline: as §2
Leishmania braziliensis [15] = experiment: Antileishmanial activity against promastigote form of […] MHOM/BR/1975/M2904 infected in J774.2 cells assessed as inhibition of number of amastigotes per host cell at IC25 concentration incubated for 12 hrs followed by compound washout measured after 48 hrs by microscopic analysis; assay type: functional, MHOM/BR/75/M2904
Outline: (§6)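 J774.2 cells seeded at 1 × 10^4 cells/well on coverslips and cultured 2 days. Infected with promastigotes at 10:1 with drug at IC25 added immediately, for 12 h at 37 °C in 5% CO2. Parasites and drug washed out, then grown 10 days with washing and fresh medium every 48 h. On methanol-fixed, Giemsa-stained slides, % infected cells and amastigotes per infected cell scored from more than 200 host cells. Three determinations.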

[16] = Ratio of compound selectivity index to glucantime selectivity index for axenic amastigote form of Leishmania braziliensis MHOM/BR/1975/M2904 over mouse J774.2 cells; outline: as §2
[17] = Ratio of compound selectivity index to glucantime selectivity index for amastigote form of Leishmania braziliensis MHOM/BR/1975/M2904 infected in J774.2 cells over mouse J774.2 cells; outline: as §5
[18] = Ratio of compound selectivity index to glucantime selectivity index for promastigote form of Leishmania infantum MCAN/ES/2001/UCM-10 over mouse J774.2 cells; outline: as §3
[19] = Inhibition of promastigote form Leishmania braziliensis MHOM/BR/1975/M2904 Fe-SOD by NBT reduction assay; parameters: species or system Leishmania braziliensis MHOM/BR/75/M2904
Outline: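 Promastigotes sonicated in sucrose/Tris-HCl/EDTA buffer, pH 7.8, and centrifuged. Protein precipitating at 35–85% ammonium sulphate desalted into 20 mM potassium phosphate with 1 mM EDTA, pH 7.8. Protein measured by Bradford. Fe-SOD activity read spectrophotometrically as inhibition of NBT reduction by superoxide, with compounds at 0.1–50. IC50 by linear regression of Kc values; three determinations; Newman-Keuls test vs control homogenate.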

Leishmania infantum [20] = experiment: Antileishmanial activity against promastigote form of Leishmania infantum MCAN/ES/2001/UCM-10 assessed as change in alanine metabolite production at IC25 concentration after 96 hrs by H1-NMR analysis; assay type: functional; outline: as §1
Leishmania infantum [21] = experiment: Antileishmanial activity against promastigote form of Leishmania infantum MCAN/ES/2001/UCM-10 assessed as change in acetate metabolite production at IC25 concentration after 96 hrs by H1-NMR analysis; assay type: functional; outline: as §1
Leishmania infantum [22] = experiment: Antileishmanial activity against promastigote form of Leishmania infantum MCAN/ES/2001/UCM-10 infected in J774.2 cells assessed as inhibition of infection in host cells at IC25 concentration incubated for 12 hrs followed by compound washout measured after 48 hrs by microscopic analysis; assay type: functional; outline: as §6

Sequence of Superoxide dismutase [Mn] (Escherichia coli) (P00448 whole entry, looked up): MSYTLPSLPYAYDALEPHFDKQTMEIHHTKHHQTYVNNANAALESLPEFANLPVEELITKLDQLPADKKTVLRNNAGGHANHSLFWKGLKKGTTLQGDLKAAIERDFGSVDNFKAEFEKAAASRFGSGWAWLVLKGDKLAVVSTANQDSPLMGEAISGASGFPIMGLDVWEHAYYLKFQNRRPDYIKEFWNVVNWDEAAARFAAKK

SMILES | Activity (Leishmania braziliensis [1]) [%] | IC50 [2] [µM] | IC50 (Leishmania infantum [3]) [µM] | selectivity ratio [4] | selectivity ratio [5] | Activity (Leishmania braziliensis [6]) | inhibition (INH) (Leishmania braziliensis [7]) [%] | IC50 [8] [µM] | Activity (Leishmania braziliensis [9]) [%] | Activity (Leishmania braziliensis [10]) [%] | selectivity ratio [11] | selectivity ratio [12] | Activity (Leishmania braziliensis [13]) | Ratio [14] | inhibition (INH) (Leishmania braziliensis [15]) [%] | Ratio [16] | Ratio [17] | Ratio [18] | IC50 [19] [µM] | Activity (Leishmania infantum [20]) [%] | other results
Br.NCCN1CCNCc2cccc(n2)CNCC1 | 22 | 381 | 29.2 | 14.5 | 12.2 | Active | 64 | 381 | 6 | 6 | 9 | 8 | Active | 16 | 55 | 29 | 29 | 15 | 15.1 |  | 
Cl.c1cncc(CNCCN2CCNCc3cccc(n3)CNCC2)c1 | -47 | 641 | 15.9 | 19.6 | 24.9 | Active | 86 | 641 | 19 | -59 | 74.3 | 29.4 | Active | 59 | 80 | 39 | 57 | 31 | 9 | -12 | Activity (Leishmania infantum [21]): 1%; inhibition (INH) (Leishmania infantum [22]): 84%
Cl.c1ccc(CNCCN2CCNCc3cccc(n3)CNCC2)nc1 | -78 | 179 | 25.4 | 15.9 | 16.4 | Active | 83 | 178 | 0 | -71 | 13 | 10 | Active | 20 | 67 | 32 | 30 | 20 | 1.3 | 12 | Activity (Leishmania infantum [21]): -19%; inhibition (INH) (Leishmania infantum [22]): 77%
Cl.c1cc2nc(c1)CNCCN(CCNCc1cccc3ccccc13)CCNC2 | 2 | 408 | 28.1 | 14.7 | 18.8 | Active | 71 | 408 | 0 | -6 | 21 | 13 | Active | 26 | 59 | 29 | 27 | 23 | 16.6 | -18 | Activity (Leishmania infantum [21]): -6%; inhibition (INH) (Leishmania infantum [22]): 74%
